Screening data (PubChem)
T cruzi growth-1 = inhibitors of T. cruzi proliferation; T. cruzi beta-gal in NIH3T3, GalScreen luminescence, 90 h; inhibition, % at 8.34 µM; actives 5.9% (n = 77,000);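 active = mean inhibition above about 93%, with at least 55% of replicates each passing it, limit read from the data, passing the limit was not always enough; inconclusive = only one of those two conditions holds; inactive = neither condition holds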
IDH1 mut inh = inhibitors of human IDH1 R132H | O75874 | IDH1 R132H reductase, diaphorase/resazurin fluorescence, 60 min | inhibition, % at 10 µM | actives 0.18% (n = 70,000) | AID 624101; in the data active = inhibition above about 34%; inconclusive = no clear call, values can overlap the other calls; inactive = below about 11%;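 also: 0% = DMSO and 100% = no enzyme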
Target sequence (O75874 whole entry R132H): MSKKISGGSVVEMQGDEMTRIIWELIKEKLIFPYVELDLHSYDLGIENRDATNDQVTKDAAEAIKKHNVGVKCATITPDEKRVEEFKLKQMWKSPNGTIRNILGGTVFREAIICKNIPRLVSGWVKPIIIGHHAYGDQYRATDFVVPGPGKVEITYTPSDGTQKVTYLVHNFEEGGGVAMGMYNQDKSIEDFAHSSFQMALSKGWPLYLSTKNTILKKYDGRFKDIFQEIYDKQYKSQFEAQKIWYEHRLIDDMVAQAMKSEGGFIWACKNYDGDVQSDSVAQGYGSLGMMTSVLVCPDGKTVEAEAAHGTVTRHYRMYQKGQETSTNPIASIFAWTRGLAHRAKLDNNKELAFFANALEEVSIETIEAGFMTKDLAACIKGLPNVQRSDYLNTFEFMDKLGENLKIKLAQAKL
KDM4C inh = KDM4C (human) demethylase inhibition. Q9H3R0. actives 0.15% (n = 96,000). inhibition, % at 12.5 µM. GST-KDM4C 2-372, H3K9me3 peptide, LANCE TR-FRET. AID 720574;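 active = mean replicate inhibition above about 25%, with at least 55% of replicates also reaching it, limit read from the data, passing the limit was not always enough; inconclusive = only one of those two conditions met; inactive = neither condition met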
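System – N-terminal GST-fused human GASC-1 (KDM4C) fragment, residues 2-372 · Input – enzyme final amount 10 nM · Technique – LANCE TR-FRET, Eu antibody, ULight-streptavidin, EDTA, ex 340 nm, em 618/671 nm · Medium – HEPES buffer, pH 7.5, plus ascorbate · Incubation – enzyme reaction 30 min, then detection 60 min, both room temperature · Reagent – H3K9me3 peptide with Fe(II)/2OG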
T cruzi growth-2 = blocks T. cruzi growth in NIH3T3 host cells | shares compounds with T cruzi growth-1 | T. cruzi beta-gal in NIH3T3, GalScreen luminescence, 90 h | inhibition, % at 8.35 µM | actives 72% (n = 5,600) | AID 651739;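 active = mean replicate inhibition above about 95% and at least 55% of replicates individually reaching it, limit read from the data; inconclusive = only one of the two criteria is met; inactive = neither criterion is met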
T cruzi growth-3 = Trypanosoma cruzi proliferation inhibition; actives 21% (n = 5,600); shares compounds with T cruzi growth-1; T. cruzi beta-gal in NIH3T3, GalScreen luminescence, 90 h; inhibition, % at 2.09 µM;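 active = mean inhibition above about 95%, with at least 55% of replicates also reaching it, limit read from the data; inconclusive = meets just one of the two conditions; inactive = meets neither condition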;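 also: plate controls were neutral control median for no effect and positive control median for full effect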
3T3 cytotox = cytotoxicity in mouse NIH/3T3 fibroblasts. cytotoxicity (signal decrease), % at 8.35 µM. shares compounds with T cruzi growth-1. NIH/3T3 viability, CellTiter-Glo ATP luminescence, 90 h. AID 651742. actives 14% (n = 5,600);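 active = mean signal decrease across replicates above about 35% based on untreated-well scatter, with enough replicates individually passing, limit read from the data; inconclusive = no rule stated though some were filed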;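 also: 0% = median of neutral control wells and 100% = median of positive control wells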
3T3 cytotox 2 = NIH/3T3 (mouse) viability loss; actives 56% (n = 5,600); NIH/3T3 viability, CellTiter-Glo ATP luminescence, 90 h; AID 651744; shares compounds with T cruzi growth-1; inhibition, % at 24.9 µM;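 active = mean loss of cell viability signal at or above a set limit, and enough replicates individually reaching it; inconclusive = meets only the mean limit or only the replicate share; inactive = meets neither condition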;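 also: 0% = median of neutral control wells and 100% = median of positive control wells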
* marks the source's active call; other numbers are inactive results. The sample as a whole holds a higher share of hits than the screen did.

C[C@H](O)C#Cc1ccc([C@@H]2[C@@H](CO)N3CCCCN(C(=O)c4cccc(F)c4)C[C@@H]23)cc1 was read as T cruzi growth-1 46.5 and KDM4C inh -0.4.
Screening N#C[C@H]1[C@H](c2ccc(C#CC3(O)CCCC3)cc2)[C@H](CO)N1C(=O)C1CCC1 returned T cruzi growth-1 100.3*, KDM4C inh 1.2, T cruzi growth-2 106.8*, T cruzi growth-3 66.1, 3T3 cytotox 15.3 and 3T3 cytotox 2 64.1*.
For COc1ccccc1C#Cc1ccc2c(c1)O[C@@H](CN(C)C)[C@@H](C)CN([C@@H](C)CO)S2(=O)=O the results were IDH1 mut inh -0.2 and KDM4C inh -1.0.
`COc1cccc(S(=O)(=O)N[C@H]2CC[C@@H](CCNC(=O)Cc3ccncc3)O[C@@H]2CO)c1` gave T cruzi growth-1 14.7, IDH1 mut inh -0.4 and KDM4C inh 0.0.
O=C(C[C@H]1C[C@H]2c3cc(NC(=O)c4ccc5c(c4)OCO5)ccc3O[C@H]2[C@H](CO)O1)NCc1ccc(Oc2ccccc2)cc1 was read as T cruzi growth-1 16.4, IDH1 mut inh -1.9 and KDM4C inh -1.2.
`N#Cc1cccc(-c2ccc([C@@H]3[C@@H](CO)N4CCCCN(C(=O)Nc5cccc(F)c5)C[C@H]34)cc2)c1` gave T cruzi growth-1 114.9*, KDM4C inh 2.1, T cruzi growth-2 105.2*, T cruzi growth-3 65.0, 3T3 cytotox 27.3 and 3T3 cytotox 2 103.8*.
`OC[C@@H]1[C@@H](c2ccc(-c3ccc(F)cc3)cc2)[C@H]2CN(CCC(F)(F)F)CCCCN12` gave T cruzi growth-1 103.8*, KDM4C inh -1.2, T cruzi growth-2 96.0*, T cruzi growth-3 103.3*, 3T3 cytotox 96.2* and 3T3 cytotox 2 105.0*.
Screening COc1cccc(S(=O)(=O)N2CCCCN3[C@H](CO)[C@H](c4ccc(-c5cccnc5)cc4)[C@@H]3C2)c1 returned T cruzi growth-1 117.7*, KDM4C inh -1.3, T cruzi growth-2 103.2*, T cruzi growth-3 66.1, 3T3 cytotox -7.7 and 3T3 cytotox 2 23.9.
CC(=O)N1[C@H](C(=O)NC2CCC2)[C@@H](CO)[C@@H]2Cn3c(ccc(-c4ccccc4)c3=O)[C@@H]21 was read as T cruzi growth-1 20.5 and KDM4C inh 1.2.
For O=S(=O)(c1ccccc1F)N1CCCCN2[C@H](C1)[C@@H](c1ccc(-c3cccnc3)cc1)[C@@H]2CO the results were T cruzi growth-1 75.7 and KDM4C inh 3.7.
O=C(CSc1nc2c(c(C(F)(F)F)n1)CCCC2)Nc1ccccc1 was read as IDH1 mut inh 0.0.
Screening CC(C)NC(=O)N1CCCCN2[C@H](C1)[C@H](c1ccc(C#Cc3ccccc3)cc1)[C@@H]2CO returned T cruzi growth-1 81.6 and KDM4C inh -0.7.
Screening COc1ccc(S(=O)(=O)N(C)C[C@H]2OCCCC[C@H](C)Oc3ccc(NC(=O)C4CCCCC4)cc3C(=O)N([C@@H](C)CO)C[C@@H]2C)cc1 returned T cruzi growth-1 106.0*, KDM4C inh -1.1, T cruzi growth-2 105.5*, T cruzi growth-3 79.4, 3T3 cytotox -0.3 and 3T3 cytotox 2 -26.4.
`COc1ccccc1NC(=O)N1CC[C@@H]2[C@H]1c1cc(-c3ccc(F)cc3)ccc1N(C)[C@H]2CO` gave T cruzi growth-1 84.5 and KDM4C inh -1.4.
`COc1ccccc1CNC(=O)C[C@@H]1C[C@@H]2c3cc(NC(=O)CC4CC4)ccc3O[C@@H]2[C@@H](CO)O1` gave T cruzi growth-1 15.6, IDH1 mut inh 0.4 and KDM4C inh -2.2.
`CCCC#Cc1ccc([C@@H]2[C@@H](CO)N(C(=O)C3CCCC3)[C@H]2C#N)cc1` gave T cruzi growth-1 99.8*, KDM4C inh 0.1, T cruzi growth-2 97.4*, T cruzi growth-3 98.4*, 3T3 cytotox -0.6 and 3T3 cytotox 2 4.5.
COc1c(C(=O)O)ccc2c1CCC(C)(C)O2 was read as IDH1 mut inh 0.4.
Screening C#CCOc1ccc(C(Nc2ccccn2)c2ccc3cccnc3c2O)cc1 (stereo unspecified) returned IDH1 mut inh 1.0.
Screening COc1ccccc1-c1ccc([C@H]2[C@H]3CN(C(=O)NC4CCCC4)CCCCN3[C@H]2CO)cc1 returned T cruzi growth-1 69.1 and KDM4C inh 0.1.
For C=C1CCC2(C(=O)O)CCC3(C)C(=CCC4C5(C)C[C@@H](O)[C@H](O)C(C)(CO)C5CCC43C)C2C1C (stereo partly specified) the results were IDH1 mut inh 0.2.
C[C@@H](NC(=O)[C@@H]1[C@@H](CO)[C@@H]2Cn3c(cccc3=O)[C@H]1N2C(=O)C1CCC1)c1ccccc1 was read as T cruzi growth-1 41.3 and KDM4C inh -3.0.
Screening CC(C)C#Cc1ccc([C@@H]2[C@@H](CO)N(C(=O)C3CC3)[C@H]2C#N)cc1 returned T cruzi growth-1 37.3 and KDM4C inh -1.2.
`C[C@@H]1CCCCO[C@H](CN(C)S(=O)(=O)c2ccccc2)[C@H](C)CN([C@H](C)CO)C(=O)c2cc(NC(=O)Nc3cccc4ccccc34)ccc2O1` gave T cruzi growth-1 107.8*, IDH1 mut inh 2.4, KDM4C inh -2.5, T cruzi growth-2 105.8*, T cruzi growth-3 109.9*, 3T3 cytotox 11.6 and 3T3 cytotox 2 inconclusive.
For Cc1ccc(C)c(NC(=O)c2ccc(OCC(=O)Nc3cc(C(F)(F)F)ccc3Cl)cc2)c1 the results were IDH1 mut inh 0.5.
Screening Cc1ccc(S(=O)(=O)Nc2ccc3c(c2)C(=O)N([C@H](C)CO)C[C@@H](C)[C@@H](CN(C)S(=O)(=O)c2ccc(Cl)cc2)OCCCC[C@@H](C)O3)cc1 returned T cruzi growth-1 119.5*, IDH1 mut inh 0.5, KDM4C inh 0.3, T cruzi growth-2 103.4*, T cruzi growth-3 114.7*, 3T3 cytotox 1.3 and 3T3 cytotox 2 14.7.
`COc1cccc(C#Cc2ccc([C@@H]3[C@@H](C#N)N(C(=O)C4CCC4)[C@H]3CO)cc2)c1` gave T cruzi growth-1 91.0 and KDM4C inh -0.6.
O=C(Nc1ccc(F)cc1)N1CCCCN2[C@H](C1)[C@@H](c1ccc(C#Cc3ccccc3)cc1)[C@@H]2CO was read as T cruzi growth-1 44.8 and KDM4C inh -1.1.
